A value given as a limit tells only on which side of the number the result lay.

Broadly, the IC50 is the point on the concentration scale where inhibition reaches its midpoint. Read a low IC50 as greater potency. In general, inhibition refers to the relative decrease from the control value, in per cent.

Test [1] deals with T1, Hepatocyte growth factor receptor (Homo sapiens, UniProt P08581). Nature of the test: Inhibition of c-Met after 60 mins by ELISA. The gist of the method:
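ELISA on plates pre-coated with Poly(Glu,Tyr) 4:1 at 20 µg/mL. Detection used anti-phosphotyrosine PY99, then HRP anti-mouse IgG and o-phenylenediamine/H₂O₂, read at 490 nm. IC50 was calculated by the Logit method from ≥3 independent tests at six concentrations each.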
A general note: ELISA stands for enzyme-linked immunosorbent assay.

For test [2], the target named is T1, Hepatocyte growth factor receptor. Nature of the test: Inhibition of c-Met at 10 uM after 60 mins by ELISA. The gist of the method: (§1)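 c-Met tyrosine kinase ELISA with Poly(Glu,Tyr) 4:1 substrate and 10 µM ATP in HEPES pH 7.4 buffer with Mg²⁺/Mn²⁺, run 60 min at 37 °C. Phosphotyrosine was detected with PY99 and an HRP secondary antibody, read at 490 nm. Percent inhibition was measured at a single compound concentration.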

The target is the same in test [3]. As to the kind of experiment: Inhibition of c-Met at 1 uM after 60 mins by ELISA. A digest of the protocol:
as §1

The subject of test [4] is BaF3. Nature of the test: Antiproliferative activity against […] BAF3 cells expressing TPR-Met assessed as inhibition of cell growth at 1 uM. Type of test: functional. To be noted: Mus musculus. The gist of the method:
(§2)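 BaF3 cells stably expressing TPR-Met were seeded in 96-well plates. Next day they were exposed to compound at 10, 1 or 0.1 µM for 72 h. Growth was read by MTT at A570. Inhibition (%) = [1 − (A570/A570 control)] × 100.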

Test [5] deals with BaF3. Nature of the test: Antiproliferative activity against […] BAF3 cells expressing TPR-Met assessed as inhibition of cell growth at 0.1 uM. Type of test: functional. Particulars: Mus musculus. The gist of the method:
as §2

The subject of test [6] is BaF3. Nature of the test: Antiproliferative activity against […] BAF3 cells expressing TPR-Met assessed as inhibition of cell growth at 10 uM. Type of test: functional. To be noted: Mus musculus. A digest of the protocol: as §2

T1 sequence (P08581 whole entry): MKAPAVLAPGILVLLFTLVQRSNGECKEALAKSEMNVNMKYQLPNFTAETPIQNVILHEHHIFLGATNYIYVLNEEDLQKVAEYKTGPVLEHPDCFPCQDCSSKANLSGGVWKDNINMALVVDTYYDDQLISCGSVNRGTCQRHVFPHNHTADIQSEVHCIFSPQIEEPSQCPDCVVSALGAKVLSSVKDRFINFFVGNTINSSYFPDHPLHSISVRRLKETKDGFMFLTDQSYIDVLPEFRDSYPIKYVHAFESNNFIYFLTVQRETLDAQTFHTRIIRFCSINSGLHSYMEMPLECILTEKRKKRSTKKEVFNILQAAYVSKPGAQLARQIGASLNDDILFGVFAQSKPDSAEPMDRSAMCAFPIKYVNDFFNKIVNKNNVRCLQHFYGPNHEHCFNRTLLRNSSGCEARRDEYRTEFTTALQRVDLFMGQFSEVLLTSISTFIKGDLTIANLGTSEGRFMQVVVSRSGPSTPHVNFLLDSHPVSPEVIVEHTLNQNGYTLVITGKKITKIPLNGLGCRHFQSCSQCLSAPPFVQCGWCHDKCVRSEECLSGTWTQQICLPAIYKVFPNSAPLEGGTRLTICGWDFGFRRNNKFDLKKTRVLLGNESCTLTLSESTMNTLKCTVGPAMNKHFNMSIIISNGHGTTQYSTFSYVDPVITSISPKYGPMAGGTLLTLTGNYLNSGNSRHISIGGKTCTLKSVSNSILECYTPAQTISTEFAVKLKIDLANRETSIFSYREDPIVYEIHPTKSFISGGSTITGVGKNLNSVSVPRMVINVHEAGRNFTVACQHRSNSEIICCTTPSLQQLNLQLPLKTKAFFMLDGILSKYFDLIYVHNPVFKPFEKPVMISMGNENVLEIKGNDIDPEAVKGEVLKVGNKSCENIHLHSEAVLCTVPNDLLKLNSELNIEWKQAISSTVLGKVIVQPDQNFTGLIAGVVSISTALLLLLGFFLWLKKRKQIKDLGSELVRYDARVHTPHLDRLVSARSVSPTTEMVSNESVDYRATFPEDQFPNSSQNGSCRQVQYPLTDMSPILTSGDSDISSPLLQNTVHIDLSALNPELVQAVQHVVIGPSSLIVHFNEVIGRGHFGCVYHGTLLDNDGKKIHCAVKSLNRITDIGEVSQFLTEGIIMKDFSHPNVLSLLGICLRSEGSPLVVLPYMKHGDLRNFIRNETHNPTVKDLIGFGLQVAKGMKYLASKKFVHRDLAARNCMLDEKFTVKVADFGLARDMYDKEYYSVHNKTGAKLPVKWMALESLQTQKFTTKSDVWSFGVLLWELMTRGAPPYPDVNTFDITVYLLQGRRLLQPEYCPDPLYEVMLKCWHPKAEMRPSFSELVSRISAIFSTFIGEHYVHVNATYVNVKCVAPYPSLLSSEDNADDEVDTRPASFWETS

For the molecule `COc1nc(Oc2ccc(NC(=O)c3cccn(-c4ccc(F)cc4)c3=O)cc2F)c2c(-c3ccccc3)coc2n1`, in test [1], the IC50 was above 10000 nM. Moreover, the inhibition in test [2] turned out to be 31.7%.
For the molecule `O=C(Nc1ccc(Oc2ncnc3scc(-c4ccc5ccccc5c4)c23)c(F)c1)c1cccn(-c2ccc(F)cc2)c1=O`, the inhibition in test [3] was below 50%; in test [2] it was 92.1%.
In test [1], `O=C(Nc1ccc(Oc2ncnc3sc4c(c23)CCC4)c(F)c1)c1cccn(-c2ccc(F)cc2)c1=O` displayed an IC50 above 10000 nM. For the same molecule, the inhibition in test [2] turned out to be 12.3%.
As to `O=C(Nc1ccc(Oc2ncnc3occ(-c4ccc(F)cc4)c23)c(F)c1)c1cccn(-c2ccc(F)cc2)c1=O`, the IC50 in test [1] is 310 nM. For the same molecule, the inhibition in test [2] worked out at 80.9%. The inhibition at 1 µM in test [4] was -5.8%. For the same molecule, the inhibition at 0.1 µM in test [5] was -4.7%. Further, the inhibition at 10 µM in test [6] turned out to be 76.3%.
For the molecule `O=C(Nc1ccc(Oc2ncnc3sccc23)c(F)c1)c1cccn(-c2ccc(F)cc2)c1=O`, in test [1], the concentration for half-maximal inhibition (IC50) is above 10000 nM. Besides, in test [2], the inhibition stood at 14.3%. The inhibition at 1 µM in test [4] was -6.5%. In test [5], the inhibition at 0.1 µM was -12.8%. The inhibition at 10 µM in test [6] is 5.3%.
In test [1], `O=C(Nc1ccc(Oc2ncnc3sc4c(c23)CCCCC4)c(F)c1)c1cccn(-c2ccc(F)cc2)c1=O` registered an IC50 above 10000 nM. The inhibition in test [2] turned out to be 23.4%.
Turning to `Cc1nc(Oc2ccc(NC(=O)c3cccn(-c4ccc(F)cc4)c3=O)cc2F)c2c(-c3cccs3)coc2n1`, the IC50 in test [1] was above 10000 nM. Besides, in test [2], the inhibition is 24.3%. Also, in test [4], the inhibition at 1 µM was -2.8%. Also, the inhibition at 0.1 µM in test [5] came to 0.6%. In test [6], the inhibition at 10 µM was -9.7%.
In the case of `CNc1nc(Oc2ccc(NC(=O)c3cccn(-c4ccc(F)cc4)c3=O)cc2F)c2c(-c3ccccc3)coc2n1`, the inhibition was below 50% in test [3] and 78.2% in test [2].
Molecule `O=C(Nc1ccc(Oc2ncnc3scc(-c4ccc(C(F)(F)F)cc4)c23)c(F)c1)c1cccn(-c2ccc(F)cc2)c1=O` returned an IC50 in test [1] of 191 nM. The inhibition in test [2] was determined as 83.8%.
In turn, `O=C(Nc1ccc(Oc2ncnc3sc(-c4ccccc4)cc23)c(F)c1)c1cccn(-c2ccc(F)cc2)c1=O` came in with an IC50 in test [1] above 10000 nM. For the same molecule, in test [2], the inhibition is 10.6%.
Turning to `O=C(Nc1ccc(Oc2ncnc3scc(-c4ccc(-c5ccccc5)cc4)c23)c(F)c1)c1cccn(-c2ccc(F)cc2)c1=O`, the inhibition in test [3] was below 50%; in test [2] it was 80.4%.
Molecule `O=C(Nc1ccc(Oc2ncnc3occ(-c4cccs4)c23)c(F)c1)c1cccn(-c2ccc(F)cc2)c1=O` showed a half-inhibitory concentration (IC50) in test [1] above 10000 nM. Also, in test [2], the inhibition came to 46.6%. Moreover, the inhibition at 1 µM in test [4] is -9.3%. In addition, the inhibition at 0.1 µM in test [5] is -12.1%. Moreover, the inhibition at 10 µM in test [6] was -5.4%.
`Cc1coc2ncnc(Oc3ccc(NC(=O)c4cccn(-c5ccc(F)cc5)c4=O)cc3F)c12` registered a 50% inhibitory concentration (IC50) in test [1] above 10000 nM. For the same molecule, the inhibition in test [2] worked out at 16.5%.
For `COc1ccc(-c2csc3ncnc(Oc4ccc(NC(=O)c5cccn(-c6ccc(F)cc6)c5=O)cc4F)c23)cc1OC`, in that order: 123 nM and 99.9%.
Molecule `[N-]=[N+]=Nc1nc(Oc2ccc(NC(=O)c3cccn(-c4ccc(F)cc4)c3=O)cc2F)c2c(-c3ccccc3)coc2n1` registered an IC50 in test [1] above 10000 nM. In addition, the inhibition in test [2] stood at 18.5%.
As to `CSc1nc(Oc2ccc(NC(=O)c3cccn(-c4ccc(F)cc4)c3=O)cc2F)c2c(-c3ccccc3)coc2n1`, the IC50 in test [1] is above 10000 nM. Also, in test [2], the inhibition came out at 33.4%. Also, in test [4], the inhibition at 1 µM came out at 2%. Also, the inhibition at 0.1 µM in test [5] was found to be 10.3%. In addition, in test [6], the inhibition at 10 µM stood at 14.9%.
`CS(=O)(=O)c1nc(Oc2ccc(NC(=O)c3cccn(-c4ccc(F)cc4)c3=O)cc2F)c2c(-c3ccccc3)coc2n1`: the 50% inhibitory concentration (IC50) in test [1] is above 10000 nM. In addition, the inhibition in test [2] came out at 36.7%.
Molecule `O=C(Nc1ccc(Oc2ncnc3scc(-c4ccc(F)c(F)c4)c23)c(F)c1)c1cccn(-c2ccc(F)cc2)c1=O` returned an IC50 in test [1] of 65.7 nM. In addition, the inhibition in test [2] worked out at 88.4%. Also, the inhibition at 1 µM in test [4] came to 13.9%. Also, the inhibition at 0.1 µM in test [5] was -1.1%. Moreover, the inhibition at 10 µM in test [6] worked out at 89.7%.
In test [1], `Cc1nc(Oc2ccc(NC(=O)c3cccn(-c4ccc(F)cc4)c3=O)cc2F)c2c3c(sc2n1)CCCC3` returned an IC50 above 10000 nM. Further, the inhibition in test [2] stood at 31.2%.
Turning to `Cc1ccc(-c2csc3ncnc(Oc4ccc(NC(=O)c5cccn(-c6ccc(F)cc6)c5=O)cc4F)c23)s1`, in test [1], the midpoint of inhibition, the IC50, lay at 42 nM. Moreover, in test [2], the inhibition came out at 85.5%. The inhibition at 1 µM in test [4] is 60.6%. For the same molecule, in test [5], the inhibition at 0.1 µM was -2.3%. The inhibition at 10 µM in test [6] worked out at 95%.
Consider `COc1ccc(-c2csc3ncnc(Oc4ccc(NC(=O)c5cccn(-c6ccc(F)cc6)c5=O)cc4F)c23)cc1`, for which half-maximal inhibition in test [1] (IC50) required 46.5 nM. Besides, in test [2], the inhibition was 90%. In addition, the inhibition at 1 µM in test [4] was 91.1%. For the same molecule, in test [5], the inhibition at 0.1 µM was -10.1%. In addition, the inhibition at 10 µM in test [6] is 94.3%.
For `O=C(Nc1ccc(Oc2ncnc3occ(-c4ccccc4)c23)c(F)c1)c1cccn(-c2ccc(F)cc2)c1=O`, in that order: 69.8 nM, 84.9%, 14.6%, -6.9% and 93.7%.
For `O=C(Nc1ccc(Oc2ncnc3scc(-c4ccc(F)cc4)c23)c(F)c1)c1cccn(-c2ccc(F)cc2)c1=O`, in that order: 68 nM, 71.9%, 30.8%, 12.9% and 92.2%.

The values above are taken from ChEMBL document CHEMBL1811756, “Discovery of novel c-Met kinase inhibitors bearing a thieno[2,3-d]pyrimidine or furo[2,3-d]pyrimidine scaffold” (Bioorg Med Chem, 2011).
